From ChEMBL document CHEMBL1127343, “"Glycylcyclines". 3. 9-Aminodoxycyclinecarboxamides” (1994)
Values after ≈ are worked out from the molar mass of the structure shown. Where a SMILES comes first, the peptide text is derived from it. The star is where a group is joined. X1 = C[C@H]1c2ccc(N*)c(O)c2C(=O)C2=C(O)[C@]3(O)C(O)=C(C(N)=O)C(=O)[C@@H](N(C)C)C3[C@@H](O)C21

What was measured:
Format in all cases: functional
Staphylococcus aureus [1] = experiment: In vitro antibacterial activity was measured on gram positive bacteria Staphylococcus aureus smith cell lines
Procedure, shortened: (§1)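 MIC by agar dilution on Mueller-Hinton II agar; inoculum (1–5) × 10^5 CFU/mL; antibiotic range 32–0.004 μg/mL; plates incubated 18 h at 35 °C in forced-air incubator. MIC taken as lowest concentration inhibiting growth. Tetracycline, minocycline and doxycycline run as standards in each assay.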

Escherichia coli [2] = experiment: In vitro antibacterial activity was measured on gram negative bacteria Escherichia coli UBMS 90-5 sensitive cell lines; procedure, shortened: as §1
Staphylococcus aureus [3] = experiment: In vitro antibacterial activity was measured on gram positive bacteria Staphylococcus aureus UBMS 90-1 tet-M (ribosomal protection) cell lines; procedure, shortened: as §1
Staphylococcus aureus [4] = experiment: In vitro antibacterial activity was measured on gram positive bacteria Staphylococcus aureus UBMS 90-3 sensitive cell lines; procedure, shortened: as §1
Escherichia coli [5] = experiment: In vitro antibacterial activity was measured on gram negative bacteria Escherichia coli UBMS 90-4 tet-M (ribosomal protection) cell lines
Procedure, shortened: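 Agar dilution MIC on Mueller-Hinton II agar. Inoculum (1–5) × 10^5 CFU/mL, drug range 32–0.004 μg/mL. Plates incubated 18 h at 35 °C in a forced-air incubator. MIC is the lowest concentration that inhibits growth. The strain panel covered tetracycline-sensitive and -resistant strains. Tetracycline, minocycline and doxycycline were run as standards in each assay.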

Escherichia coli [6] = experiment: In vitro antibacterial activity was measured on gram negative bacteria Escherichia coli PRP-1 tet-a(efflux resistance) cell lines
Escherichia coli [7] = experiment: In vitro antibacterial activity was measured on gram negative bacteria Escherichia coli J3272 tet-C(efflux resistance) cell lines
Staphylococcus aureus [8] = experiment: In vitro antibacterial activity was measured on gram positive bacteria Staphylococcus aureus UBMS 88-7 tet-k(efflux resistance) cell lines
Escherichia coli [9] = experiment: In vitro antibacterial activity was measured on gram negative bacteria Escherichia coli UBMS 88-1 tet-B(efflux resistance) cell lines

Row | SMILES | MIC (Staphylococcus aureus [1]) [µg/mL] | MIC (Escherichia coli [2]) [µg/mL] | MIC (Staphylococcus aureus [3]) [µg/mL] | MIC (Staphylococcus aureus [4]) | MIC (Escherichia coli [5]) [µg/mL] | MIC (Escherichia coli [6]) [µg/mL] | MIC (Escherichia coli [7]) [µg/mL] | MIC (Staphylococcus aureus [8]) [µg/mL] | MIC (Escherichia coli [9]) [µg/mL]
1 | CC(C)C[C@H](N)C(=O)NCC(=O)Nc1ccc2c(c1O)C(=O)C1=C(O)[C@]3(O)C(O)=C(C(N)=O)C(=O)[C@@H](N(C)C)C3[C@@H](O)C1[C@H]2C (stereo partly drawn) | 16 (≈ 25.4 µM) | > 32 | > 32 | > 32 µg/mL | > 32 |  |  |  | 
2 | C[C@H]1c2ccc(NC(=O)CN(C)C)c(O)c2C(=O)C2=C(O)[C@]3(O)C(O)=C(C(N)=O)C(=O)[C@@H](N(C)C)C3[C@@H](O)C21 (stereo partly drawn) | 0.25 (≈ 0.459 µM) | 0.5 (≈ 0.918 µM) | 0.5 (≈ 0.918 µM) | 0.12 µg/mL (≈ 0.22 µM) | 0.25 (≈ 0.459 µM) | 2 (≈ 3.67 µM) | 8 (≈ 14.7 µM) | 4 (≈ 7.35 µM) | 1 (≈ 1.84 µM)
3 | CCCCCCCCCC(=O)Nc1ccc2c(c1O)C(=O)C1=C(O)[C@]3(O)C(O)=C(C(N)=O)C(=O)[C@@H](N(C)C)C3[C@@H](O)C1[C@H]2C (stereo partly drawn) | > 32 | > 32 | > 32 | 16 µg/mL (≈ 26.1 µM) | > 32 |  |  |  | 
4 | CC(C)C[C@H](NC(=O)[C@H](CC(C)C)NC(=O)[C@H](CC(C)C)NC(=O)[C@@H](N)CC(C)C)C(=O)Nc1ccc2c(c1O)C(=O)C1=C(O)[C@]3(O)C(O)=C(C(N)=O)C(=O)[C@@H](N(C)C)C3[C@@H](O)C1[C@H]2C (stereo partly drawn) (H-LLLL-X1) | 16 (≈ 17.5 µM) | > 32 | > 32 | 32 µg/mL (≈ 35.1 µM) | > 32 |  |  |  | 
5 | C[C@H](N)C(=O)Nc1ccc2c(c1O)C(=O)C1=C(O)[C@]3(O)C(O)=C(C(N)=O)C(=O)[C@@H](N(C)C)C3[C@@H](O)C1[C@H]2C (stereo partly drawn) | 2 (≈ 3.77 µM) | 8 (≈ 15.1 µM) | 8 (≈ 15.1 µM) | 2 µg/mL (≈ 3.77 µM) | 8 (≈ 15.1 µM) | > 32 | > 32 | > 32 | 16 (≈ 30.2 µM)
6 | CCCCNCC(=O)Nc1ccc2c(c1O)C(=O)C1=C(O)[C@]3(O)C(O)=C(C(N)=O)C(=O)[C@@H](N(C)C)C3[C@@H](O)C1[C@H]2C (stereo partly drawn) | 0.5 (≈ 0.873 µM) | 0.5 (≈ 0.873 µM) | 4 (≈ 6.99 µM) | 0.25 µg/mL (≈ 0.437 µM) | 1 (≈ 1.75 µM) | 4 (≈ 6.99 µM) |  | 8 (≈ 14 µM) | 
7 | CC(C)C[C@H](NC(=O)[C@@H](N)CC(C)C)C(=O)Nc1ccc2c(c1O)C(=O)C1=C(O)[C@]3(O)C(O)=C(C(N)=O)C(=O)[C@@H](N(C)C)C3[C@@H](O)C1[C@H]2C (stereo partly drawn) | 8 (≈ 11.7 µM) | > 32 | 4 (≈ 5.83 µM) | 4 µg/mL (≈ 5.83 µM) | > 32 |  |  | 32 (≈ 46.7 µM) | 
8 | COC(=O)Nc1ccc2c(c1O)C(=O)C1=C(O)[C@]3(O)C(O)=C(C(N)=O)C(=O)[C@@H](N(C)C)C3[C@@H](O)C1[C@H]2C (stereo partly drawn) | 0.06 (≈ 0.116 µM) | > 32 | 16 (≈ 30.9 µM) | 0.06 µg/mL (≈ 0.116 µM) | > 32 |  |  | 4 (≈ 7.73 µM) | 
9 | CN(C)CC(=O)Nc1ccc2c(c1O)C(=O)C1=C(O)[C@]3(O)C(O)=C(C(N)=O)C(=O)[C@@H](N(C)C)[C@@H]3CC1C2 (stereo partly drawn) | 0.12 (≈ 0.233 µM) | 0.25 (≈ 0.486 µM) | 0.25 (≈ 0.486 µM) | 0.12 µg/mL (≈ 0.233 µM) | 0.25 (≈ 0.486 µM) | 2 (≈ 3.89 µM) | 2 (≈ 3.89 µM) | 1 (≈ 1.94 µM) | 1 (≈ 1.94 µM)
10 | C[C@H]1c2ccc(NC(=O)CN3CCCCC3)c(O)c2C(=O)C2=C(O)[C@]3(O)C(O)=C(C(N)=O)C(=O)[C@@H](N(C)C)C3[C@@H](O)C21 (stereo partly drawn) | 0.25 (≈ 0.428 µM) | 0.5 (≈ 0.855 µM) | 1 (≈ 1.71 µM) | 0.12 µg/mL (≈ 0.205 µM) | 1 (≈ 1.71 µM) | 2 (≈ 3.42 µM) |  |  | 
11 | CNCC(=O)Nc1ccc2c(c1O)C(=O)C1=C(O)[C@]3(O)C(O)=C(C(N)=O)C(=O)[C@@H](N(C)C)C3[C@@H](O)C1[C@H]2C (stereo partly drawn) | 8 (≈ 15.1 µM) | 8 (≈ 15.1 µM) | 8 (≈ 15.1 µM) | 4 µg/mL (≈ 7.54 µM) | 4 (≈ 7.54 µM) | > 32 | > 32 | > 32 | 
12 | C[C@H]1c2ccc(NC(=O)CN)c(O)c2C(=O)C2=C(O)[C@]3(O)C(O)=C(C(N)=O)C(=O)[C@@H](N(C)C)C3[C@@H](O)C21 (stereo partly drawn) | 8 (≈ 15.5 µM) | 8 (≈ 15.5 µM) | 16 (≈ 31 µM) | 4 µg/mL (≈ 7.74 µM) | 8 (≈ 15.5 µM) | > 32 | > 32 | > 32 | 
13 | C[C@H]1c2cccc(O)c2C(=O)C2=C(O)[C@]3(O)C(O)=C(C(N)=O)C(=O)[C@@H](N(C)C)[C@@H]3[C@@H](O)C21 (stereo partly drawn) | 0.12 (≈ 0.27 µM) | 1 (≈ 2.25 µM) | 8 (≈ 18 µM) | 0.12 µg/mL (≈ 0.27 µM) | > 32 | 16 (≈ 36 µM) | 16 (≈ 36 µM) |  | 32 (≈ 72 µM)
14 | CC(C)C[C@@H](N)C(=O)Nc1ccc2c(c1O)C(=O)C1=C(O)[C@]3(O)C(O)=C(C(N)=O)C(=O)[C@@H](N(C)C)C3[C@@H](O)C1[C@H]2C (stereo partly drawn) | 2 (≈ 3.49 µM) | 8 (≈ 14 µM) | > 32 | 2 µg/mL (≈ 3.49 µM) | 4 (≈ 6.99 µM) |  | 16 (≈ 27.9 µM) | 16 (≈ 27.9 µM) | 
15 | CC(=O)Nc1ccc2c(c1O)C(=O)C1=C(O)[C@]3(O)C(O)=C(C(N)=O)C(=O)[C@@H](N(C)C)C3[C@@H](O)C1[C@H]2C (stereo partly drawn) | 0.5 (≈ 0.997 µM) | 8 (≈ 16 µM) | > 32 | 0.25 µg cm··-2 | 32 (≈ 63.8 µM) |  |  |  | 
